From PubChem BioAssay
The entries come from a sample that favours hits as a whole.
INS-1E ATP HTS = rescue of cytokine-induced death in INS-1E beta cells | INS-1E cytokine-induced death, ATP luminescence, 48 h; normalised: neutral wells 0, positive control 100 | protection from cytokine-induced ATP loss, % at 10 µM | 0.1% of 20,000 active | AID 488910;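 active = mean replicate protection from cytokine-induced ATP loss at least 50% and at least 75% of replicates each reaching 50%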
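Material: INS-1E rat cells; Quantity: 8000 cells/well; Buffer or medium: phenol-red-free RPMI with 5% fetal bovine serum; Probe or stimulus: cytokine cocktail of IFN-γ, TNF-α and IL-1β; Compound dosing: single test concentration per compound, delivered by pin transfer; Incubation: 48 h co-treatment, 10 min post-lysis read; Signal: CellTiter-Glo luminescence.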
A1 apoptosis 2 = compounds inhibiting A1, read as caspase activation | MEF A1-2A-BIM cells, caspase-Glo luminescence, 3 h; percent of clofoctol response, DMSO zero | caspase activation, % (no concentration beside the values) | 24,000 tested, under 10 active | AID 2465; in the data active = caspase activation above about 5.9%
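Material: mouse embryonic fibroblasts co-expressing A1 and BIM (A1-2A-BIM), primed for A1 dependence / Quantity: 2500 cells/well / Buffer or medium: RPMI-1640 growth medium with 10% FBS / Doses: 50 nL compound per well, pinned / Schedule: 3 h compound exposure at 37 °C / Signal: Caspase-Glo luminescence (DEVD substrate) / Measure: Caspase-3/7 activation, seen as rise in luminescence signal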
T cruzi intra = blocks T. cruzi growth inside host cells | intracellular Trypanosoma cruzi in host cells, plate reader | activity score (inhibition), % at 5.01 µM | 4.9% of 22,000 active; in the data active = activity score above about 55%;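 note: parasites and compound incubated about four days before reading; 0% = median of neutral control wells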
* hit, by the source's call; . = not tested or not shown.

SMILES	INS-1E ATP HTS	A1 apoptosis 2	T cruzi intra
[N-]=[N+]=NCc1ccccc1C[C@@]1(C(=O)NCc2ccccc2)N=C(c2ccc(OCCCO)cc2)O[C@@H]1c1ccccc1	.	0	.
O=C(CCCCCC(=O)Nc1ccccc1O)N/N=C/c1ccc([N+](=O)[O-])s1	.	0	.
C[C@@H]1CN([C@@H](C)CO)C(=O)c2cccc(NC(=O)CCCCCC(=O)Nc3ccccc3N)c2O[C@@H]1CN(C)S(=O)(=O)c1ccc(F)cc1	0	1	36
COc1ccc(/C=N/NC(=O)c2ccccn2)c(O)c1	-119	-13	35
COc1ccc(COC[C@@]23Oc4ccccc4[C@@H](NC(=O)N2C)[C@H]3COC(=O)c2ccccc2)cc1	.	1	.
C[C@@H]1CCCCO[C@@H](CN(C)Cc2ccc(Cl)c(Cl)c2)[C@@H](C)CN([C@H](C)CO)C(=O)c2cc(NC(=O)Nc3ccc(C(F)(F)F)cc3)ccc2O1	-18	.	76*
O=C(O)CCCCCCC(=O)N=NC=C1C=CN(O)C=C1	0	1	-3
C[C@@H]1CN([C@@H](C)CO)C(=O)c2cccc(NC(=O)c3cnccn3)c2O[C@@H]1CN(C)Cc1ccc(C(=O)Nc2ccccc2N)cc1	35	.	72*
C[C@H](CO)N1C[C@H](C)[C@H](CN(C)C(=O)Nc2ccc3c(c2)OCO3)Oc2ncc(C#CC(C)(C)O)cc2C1=O	-11	.	-12
NC(=O)C1CCCN(/[N+]([O-])=N/OCCBr)C1 (stereo unspecified)	.	0	.
COc1ccc(S(=O)(=O)Nc2ccc3c(c2)CC(=O)N([C@@H](C)CO)C[C@H](C)[C@H](CN(C)Cc2ccc(C(F)(F)F)cc2)O3)cc1	-32	1	47
C[C@@H]1CCCCO[C@H](CN(C)C(=O)Nc2ccc(C(F)(F)F)cc2)[C@@H](C)CN([C@@H](C)CO)C(=O)c2cc(NC(=O)Nc3ccc(C(F)(F)F)cc3)ccc2O1	.	0	.
Cc1ccc(S(=O)(=O)Nc2cccc3c2O[C@H](CN(C)Cc2ccc(-c4ccccc4)cc2)[C@@H](C)CN([C@H](C)CO)C3=O)cc1	-4	.	47
Cc1noc(C)c1S(=O)(=O)Nc1ccc2c(c1)CC(=O)N([C@H](C)CO)C[C@@H](C)[C@@H](CN(C)Cc1ccc(C(F)(F)F)cc1)O2	-37	1	69*
C[C@H]1CN([C@@H](C)CO)C(=O)c2cccc(NC(=O)CCCCCC(=O)Nc3ccccc3N)c2O[C@H]1CN(C)Cc1ccc(Cl)c(Cl)c1	9	1	70*
C[C@@H]1CN([C@@H](C)CO)C(=O)c2cccc(NC(=O)c3ccncc3)c2O[C@@H]1CN(C)Cc1ccc(Oc2ccccc2)cc1	-20	2	78*
C[C@H](CO)N1C[C@H](C)[C@@H](CN(C)Cc2ccc3c(c2)OCO3)Oc2ccc(NC(=O)Nc3ccc4c(c3)OCO4)cc2CC1=O	.	-1	.
C[C@@H]1CN([C@@H](C)CO)C(=O)Cc2cc(NC(=O)NC3CCCCC3)ccc2O[C@@H]1CN(C)Cc1ccc(Oc2ccccc2)cc1	-17	.	53
C[C@@H]1CN([C@@H](C)CO)C(=O)c2cc(N(C)C)ccc2O[C@H]1CN(C)Cc1ccc(C(=O)Nc2ccccc2N)cc1	3	.	35
O=C(CCCCCCC(=O)Nc1ccccc1O)N/N=C/c1ccoc1	4	.	-3
NC(=O)COc1ccccc1/C=N/NC(=O)CCCCCCC(=O)Nc1ccccc1O	1	0	-14
COCCOC(=O)N1C(=O)[C@@]2(c3cc(C#CC4(O)CCCCCC4)ccc31)[C@H](c1ccc(O)cc1)N1[C@H](c3ccccc3)[C@H](c3ccccc3)OC(=O)[C@H]1[C@@H]2C(N)=O	.	0	.
C[C@@H]1CN([C@H](C)CO)C(=O)c2cccc(NC(=O)c3ccc(-c4nccs4)cc3)c2O[C@@H]1CN(C)Cc1ccc(-c2ccccc2)cc1	-43	-2	42
CC(C)(C)OC(=O)Nc1ccc(/C=N/NC(=O)c2ccc(C(=O)NO)cc2)cc1	17	.	-17
C[C@@H]1CN([C@@H](C)CO)C(=O)c2cccc(NC(=O)Nc3ccc(C(F)(F)F)cc3)c2O[C@@H]1CN(C)Cc1ccc(Oc2ccccc2)cc1	-92	.	87*
SMILES	INS-1E ATP HTS	A1 apoptosis 2	T cruzi intra
C[C@H]1CN([C@@H](C)CO)C(=O)c2cccc(NC(=O)Nc3ccc(C(F)(F)F)cc3)c2O[C@H]1CN(C)S(=O)(=O)c1cccs1	-21	-1	25
COC(=O)C(CC#Cc1ccc2c(c1)[C@]1(C(=O)N2)[C@H](C(N)=O)[C@H]2C(=O)O[C@H](c3ccccc3)[C@H](c3ccccc3)N2[C@@H]1c1ccc(O)cc1)C(=O)OC	.	0	.
C[C@H](CO)N1C[C@H](C)[C@@H](CN(C)Cc2ccc3c(c2)OCO3)Oc2c(NC(=O)c3ccncc3)cccc2C1=O	15	0	76*
C[C@H](CO)N1C[C@H](C)[C@H](CN(C)C)Oc2ncc(-c3cc4ccccc4o3)cc2C1=O	.	0	85*
C[C@@H]1CN([C@H](C)CO)C(=O)Cc2cc(NC(=O)NC3CCCCC3)ccc2O[C@H]1CN(C)Cc1ccc(-c2ccccc2)cc1	-27	.	75*
C[C@@H]1CN([C@@H](C)CO)C(=O)c2cccc(NS(=O)(=O)c3ccc(F)cc3)c2O[C@@H]1CN(C)Cc1ccc(C(=O)Nc2ccccc2N)cc1	26	.	52
C[C@H](CO)N1C[C@H](C)[C@H](CN(C)S(=O)(=O)c2ccc(F)cc2)Oc2c(NC(=O)CCCCCC(=O)Nc3ccccc3N)cccc2C1=O	7	.	63*
C[C@H]1CN([C@@H](C)CO)C(=O)c2cccc(NC(=O)c3ccncc3)c2O[C@H]1CN(C)Cc1ccc(C(=O)O)cc1	13	1	-30
C[C@H](CO)N1C[C@H](C)[C@H](CN(C)S(=O)(=O)c2ccc(Cl)cc2)Oc2ccc(NS(=O)(=O)c3ccccc3)cc2C1=O	.	.	62*
C[C@H](CO)N1C[C@H](C)[C@H](CN(C)Cc2ccc(C(=O)Nc3ccccc3N)cc2)Oc2ccc(NS(=O)(=O)c3ccc(Cl)cc3)cc2CC1=O	41	.	60*
C[C@@H]1CN([C@H](C)CO)C(=O)Cc2cc(NS(=O)(=O)c3cccs3)ccc2O[C@@H]1CN(C)S(=O)(=O)c1ccc(F)cc1	-4	.	60*
CCn1c2ccccc2c2cc(/C=N/NC(=O)CCCCCC(=O)Nc3ccccc3O)ccc21	.	0	.
C[C@@H]1CN([C@H](C)CO)C(=O)c2cc(NC(=O)Nc3cccc4ccccc34)ccc2O[C@@H]1CN(C)Cc1ccc(Cl)c(Cl)c1	-12	.	54
O=C(O)CCCCCC(=O)N/N=C/c1ccccc1Cl	3	1	-1
C[C@H]1CN([C@@H](C)CO)C(=O)Cc2cc(N(C)C)ccc2O[C@H]1CN(C)Cc1ccc(Oc2ccccc2)cc1	-22	.	76*
O=C(N/N=C/c1cc(O)ccc1O)c1ccccc1O	-126	.	18
CO[C@H]1O[C@H](CO)[C@@H](OC(=O)Nc2ccccc2)[C@H](OC(=O)Nc2ccccc2-c2ccccc2)[C@@H]1OC(=O)Nc1ccccc1-c1ccccc1	.	-1	.
O=C(NO)c1ccc(C(=O)N/N=C/c2cccc(Br)c2)cc1	-7	.	-7
C[C@H](CO)N1C[C@H](C)[C@H](CN(C)Cc2ccc(C(=O)Nc3ccccc3N)cc2)Oc2c(NC(=O)c3ccncc3)cccc2C1=O	-4	2	-27
O=C(CCCCCC(=O)Nc1ccccc1O)N=NC=C1C=CN(O)C=C1	.	-1	.
C[C@@H]1CN([C@@H](C)CO)C(=O)c2cccc(NC(=O)Nc3ccc(C(F)(F)F)cc3)c2O[C@@H]1CN(C)S(=O)(=O)c1ccc(Cl)cc1	-107	0	70*
